Measurements reported in ChEMBL document CHEMBL1157645, “Synthesis of 2-(thienyl-2-yl or -3-yl)-4-furyl-6-aryl pyridine derivatives and evaluation of their topoisomerase I and II inhibitory activity, cytotoxicity, and structure-activity relationship” (Bioorg Med Chem, 2010).

Legend:
[1] = test system: HCT-15; experiment: Cytotoxicity against human HCT15 cells in presence of 10% fetal bovine serum; format: functional, cell-based
How it was run: (§1)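 Cells cultured per supplier's instructions and seeded at 2–4 × 10⁴ cells per well. On day 2 the medium was replaced with medium containing graded compound concentrations. On day 4 cell counting kit-8 was added for a further 4 h, and absorbance was read at 450 nm. Values are 50% inhibitory concentrations, given as mean from three experiments run in triplicate.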

[2] = test system: MCF7; experiment: Cytotoxicity against human MCF7 cells in presence of 10% fetal bovine serum; format: functional; how it was run: as §1
[3] = test system: DU-145; experiment: Cytotoxicity against human DU145 cells in presence of 10% fetal bovine serum; format: functional, cell-based; how it was run: as §1
[4] = test system: HeLa; experiment: Cytotoxicity against human HeLa cells in presence of 10% fetal bovine serum; format: functional, cell-based; how it was run: as §1
[5] = test system: K562; experiment: Cytotoxicity against human K562 cells in presence of 10% fetal bovine serum; format: functional, cell-based; how it was run: as §1
[6] = target: T1, DNA topoisomerase 1 (Homo sapiens) (UniProt P11387); experiment: Inhibition of human recombinant topoisomerase 1 assessed as inhibition of relaxation of supercoiled pBR322 DNA at 100 uM by agarose gel electrophoresis
T1 sequence (whole entry): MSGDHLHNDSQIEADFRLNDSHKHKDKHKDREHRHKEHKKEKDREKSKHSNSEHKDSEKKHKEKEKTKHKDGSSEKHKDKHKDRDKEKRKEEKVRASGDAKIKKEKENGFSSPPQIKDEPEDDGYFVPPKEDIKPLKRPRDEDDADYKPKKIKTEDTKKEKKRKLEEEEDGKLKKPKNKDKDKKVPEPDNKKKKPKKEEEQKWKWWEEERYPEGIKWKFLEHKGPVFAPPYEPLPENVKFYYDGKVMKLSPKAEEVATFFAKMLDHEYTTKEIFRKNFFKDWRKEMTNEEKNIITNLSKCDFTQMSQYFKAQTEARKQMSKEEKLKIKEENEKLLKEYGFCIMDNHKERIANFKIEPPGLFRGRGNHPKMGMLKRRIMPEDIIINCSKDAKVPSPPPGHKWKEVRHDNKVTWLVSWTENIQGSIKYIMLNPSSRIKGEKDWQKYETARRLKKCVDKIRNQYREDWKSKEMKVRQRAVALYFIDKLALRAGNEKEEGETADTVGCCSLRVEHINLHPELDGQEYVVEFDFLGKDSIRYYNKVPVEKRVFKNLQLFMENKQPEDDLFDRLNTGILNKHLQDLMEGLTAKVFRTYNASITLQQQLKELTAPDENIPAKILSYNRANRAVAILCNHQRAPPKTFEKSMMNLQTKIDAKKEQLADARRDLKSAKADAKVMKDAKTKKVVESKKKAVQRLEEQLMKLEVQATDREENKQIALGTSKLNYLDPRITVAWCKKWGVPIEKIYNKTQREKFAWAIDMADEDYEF
How it was run: (§2)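 100 ng pBR322 DNA was incubated with 0.4 units of recombinant human topo I, with or without compound (DMSO stocks at 20 mM), for 30 min at 37 °C in 10 mM Tris–HCl pH 7.9, 150 mM NaCl, 0.1% BSA, 1 mM spermidine and 5% glycerol. The reaction was stopped with sarkosyl/bromophenol blue/glycerol and run on 1% agarose in TAE at 15 V for 7 h. Relaxation was read from ethidium bromide staining.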

[7] = target: DNA topoisomerase 2-alpha (Homo sapiens) (UniProt P11388); experiment: Inhibition of human recombinant DNA topoisomerase 2 assessed as inhibition of relaxation of supercoiled pBR322 DNA at 100 uM by agarose gel electrophoresis
Sequence of DNA topoisomerase 2-alpha (Homo sapiens) (P11388 whole entry): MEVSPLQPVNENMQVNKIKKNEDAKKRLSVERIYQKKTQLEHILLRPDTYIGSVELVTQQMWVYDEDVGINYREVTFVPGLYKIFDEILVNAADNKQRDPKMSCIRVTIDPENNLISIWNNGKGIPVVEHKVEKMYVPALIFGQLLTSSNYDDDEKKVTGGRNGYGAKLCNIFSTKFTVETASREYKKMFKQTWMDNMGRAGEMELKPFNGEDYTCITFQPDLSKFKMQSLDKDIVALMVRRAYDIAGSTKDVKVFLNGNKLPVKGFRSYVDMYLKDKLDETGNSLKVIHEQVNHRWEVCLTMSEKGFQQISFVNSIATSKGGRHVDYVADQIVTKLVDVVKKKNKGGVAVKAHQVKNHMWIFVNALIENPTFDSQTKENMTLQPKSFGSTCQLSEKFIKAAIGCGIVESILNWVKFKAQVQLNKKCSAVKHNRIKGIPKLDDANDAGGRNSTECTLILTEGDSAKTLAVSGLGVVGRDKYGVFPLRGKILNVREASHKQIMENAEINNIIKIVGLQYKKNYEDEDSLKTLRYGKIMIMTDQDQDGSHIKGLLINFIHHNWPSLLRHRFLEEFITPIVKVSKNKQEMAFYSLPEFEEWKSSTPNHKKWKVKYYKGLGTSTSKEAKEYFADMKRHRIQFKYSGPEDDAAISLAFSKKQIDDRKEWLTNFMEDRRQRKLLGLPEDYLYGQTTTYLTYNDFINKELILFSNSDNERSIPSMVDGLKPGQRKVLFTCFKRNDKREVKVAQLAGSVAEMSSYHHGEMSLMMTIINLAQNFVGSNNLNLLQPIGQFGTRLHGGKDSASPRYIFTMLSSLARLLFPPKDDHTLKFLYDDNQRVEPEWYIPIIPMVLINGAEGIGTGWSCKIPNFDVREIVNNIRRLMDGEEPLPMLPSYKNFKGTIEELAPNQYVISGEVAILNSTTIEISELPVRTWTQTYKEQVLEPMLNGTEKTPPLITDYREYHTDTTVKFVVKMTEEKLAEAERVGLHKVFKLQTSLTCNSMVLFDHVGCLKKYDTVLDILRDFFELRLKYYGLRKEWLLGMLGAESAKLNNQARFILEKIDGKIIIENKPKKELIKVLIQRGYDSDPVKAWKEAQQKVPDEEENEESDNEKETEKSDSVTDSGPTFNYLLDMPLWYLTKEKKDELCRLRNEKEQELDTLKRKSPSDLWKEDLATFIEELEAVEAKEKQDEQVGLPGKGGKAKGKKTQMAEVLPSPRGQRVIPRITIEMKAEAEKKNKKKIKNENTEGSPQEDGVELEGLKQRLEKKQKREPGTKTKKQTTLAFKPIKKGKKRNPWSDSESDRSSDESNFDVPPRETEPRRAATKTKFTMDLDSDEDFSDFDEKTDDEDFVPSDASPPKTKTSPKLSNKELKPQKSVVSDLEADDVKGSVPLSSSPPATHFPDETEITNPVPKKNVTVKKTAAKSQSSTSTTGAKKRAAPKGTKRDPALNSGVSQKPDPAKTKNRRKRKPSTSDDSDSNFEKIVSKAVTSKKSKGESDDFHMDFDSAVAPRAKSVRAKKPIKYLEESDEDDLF
How it was run: (§3)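 pBR322 DNA was incubated with two units of human topo IIα, with or without compound (DMSO stocks at 20 mM), in 10 mM Tris–HCl pH 7.9 with 50 mM NaCl, 5 mM MgCl₂, 1 mM EDTA, 1 mM ATP and BSA, for 30 min at 30 °C. The reaction was stopped with EDTA and run on 1% agarose in TAE at 25 V for 4 h. Gels were stained with ethidium bromide, and supercoiled DNA was quantified under UV.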

[8] = target: DNA topoisomerase 2-alpha (Homo sapiens) (UniProt P11388); experiment: Inhibition of human recombinant DNA topoisomerase 2 assessed as inhibition of relaxation of supercoiled pBR322 DNA at 20 uM by agarose gel electrophoresis; how it was run: as §3
[9] = target: T1, DNA topoisomerase 1 (Homo sapiens); experiment: Inhibition of human recombinant topoisomerase 1 assessed as inhibition of relaxation of supercoiled pBR322 DNA at 20 uM by agarose gel electrophoresis; how it was run: as §2

SMILES | inhibition [6] | inhibition [7] | inhibition [8] | inhibition [9] | IC50 [1] | IC50 [2] | IC50 [3] | IC50 [4] | IC50 [5]
COc1cc([C@@H]2c3cc4c(cc3[C@@H](O[C@@H]3O[C@@H]5CO[C@@H](C)O[C@H]5[C@H](O)[C@H]3O)[C@H]3COC(=O)[C@H]23)OCO4)cc(OC)c1O [ETOPOSIDE] | – | – | – | – | 1.29 µM | 1.66 µM | 2.45 µM | 1.57 µM | 2.84 µM
Cc1ccccc1-c1cc(-c2ccc(Cl)o2)cc(-c2ccsc2)n1 | 6.7% | 59.6% | 46.3% | – | 4.63 µM | 1.23 µM | 24.8 µM | 9.77 µM | 18.4 µM
Clc1ccc(-c2cc(-c3ccsc3)nc(-c3ccco3)c2)o1 | 8.2% | 78.6% | 63.8% | – | > 50 µM | 21.3 µM | 18.9 µM | > 50 µM | 22.4 µM
Clc1ccc(-c2cc(-c3ccsc3)nc(-c3ccccn3)c2)o1 | 0% | 63.1% | 60.9% | – | > 50 µM | 21 µM | 10.9 µM | 22.5 µM | 21.9 µM
Cc1cccc(-c2cc(-c3ccc(Cl)o3)cc(-c3ccsc3)n2)c1 | 7.5% | 64.1% | 56.7% | – | 21.7 µM | 1.28 µM | 17.9 µM | 20.3 µM | 20.2 µM
Clc1ccc(-c2cc(-c3ccsc3)nc(-c3ccccc3Cl)c2)o1 | 0% | 64.1% | 59.5% | – | 4.57 µM | 1.71 µM | 19.3 µM | 8.07 µM | 17.2 µM
Clc1ccc(-c2cc(-c3cccnc3)nc(-c3ccsc3)c2)o1 | 0% | 86.5% | 60.8% | – | > 50 µM | > 50 µM | 21.6 µM | > 50 µM | 21.7 µM
COc1cccc2c1C(=O)c1c(O)c3c(c(O)c1C2=O)C[C@@](O)(C(=O)CO)C[C@@H]3O[C@H]1C[C@H](N)[C@H](O)[C@H](C)O1.Cl [DOXORUBICIN HYDROCHLORIDE] | – | – | – | – | 2.32 µM | 1.25 µM | 1.98 µM | – | 2.45 µM
Cc1ccc(-c2cc(-c3ccc(Cl)o3)cc(-c3ccsc3)n2)o1 | 9.1% | 62.6% | 34.7% | – | > 50 µM | 1.42 µM | 18.5 µM | > 50 µM | 23.3 µM
CC[C@@]1(O)C(=O)OCc2c1cc1n(c2=O)Cc2cc3ccccc3nc2-1 [CAMPTOTHECIN] | – | – | – | – | 0.64 µM | 0.05 µM | 0.94 µM | 0.63 µM | 0.08 µM

Continued, in another order:

inhibition [6] | inhibition [7] | inhibition [8] | inhibition [9] | SMILES | IC50 [1] | IC50 [2] | IC50 [3] | IC50 [4] | IC50 [5]
16% | 38.5% | 25.5% | – | Clc1ccc(-c2cc(-c3ccco3)nc(-c3cccs3)c2)o1 | > 50 µM | 5.27 µM | 21.8 µM | 18.8 µM | 16 µM
2.7% | 31.4% | – | – | Clc1ccc(-c2cc(-c3ccco3)cc(-c3cccs3)n2)cc1 | > 100 µM | 24.6 µM | > 100 µM | 32.7 µM | > 100 µM
42% | 44.7% | 32.7% | 8.5% | Clc1cccc(-c2cc(-c3ccc(Cl)o3)cc(-c3cccs3)n2)c1 | 15.5 µM | 2.86 µM | 18.1 µM | 12.8 µM | 19.8 µM
38.9% | 42.5% | 38.1% | 6.3% | Clc1ccc(-c2cc(-c3ccc(Cl)o3)cc(-c3cccs3)n2)cc1 | 14.2 µM | 2.45 µM | 19.2 µM | 21.3 µM | 20.9 µM
0% | 20.5% | – | – | Clc1ccc(-c2cc(-c3ccoc3)cc(-c3ccsc3)n2)cc1 | > 100 µM | 56.1 µM | 37.6 µM | 4.14 µM | 0.73 µM
29.8% | 75.9% | 65.7% | 5.2% | Clc1ccc(-c2cc(-c3ccc(Cl)o3)cc(-c3ccsc3)n2)cc1 | 5.19 µM | 1.77 µM | 19.5 µM | 8.41 µM | 18.7 µM
2.6% | 78.9% | 70.2% | – | Cc1ccc(-c2cc(-c3ccc(Cl)o3)cc(-c3ccsc3)n2)cc1 | 7.41 µM | 0.63 µM | 21.2 µM | 16.2 µM | 19.9 µM
13.2% | 14.2% | – | – | Cc1ccc(-c2cc(-c3ccoc3)cc(-c3ccsc3)n2)cc1 | 44.8 µM | 9.32 µM | 13 µM | 1.47 µM | 47.8 µM
41.8% | 21.8% | – | 9.3% | Cc1ccc(-c2cc(-c3ccc(Cl)o3)cc(-c3cccs3)n2)cc1 | 9.89 µM | 1.33 µM | 19.3 µM | 16.3 µM | 21.5 µM
25.8% | 51.5% | 30.9% | – | Clc1ccc(-c2cc(-c3cccnc3)nc(-c3cccs3)c2)o1 | 1.24 µM | 2.87 µM | 13 µM | 14.6 µM | 22.3 µM
41.3% | 35% | 15.4% | 8% | Clc1ccc(-c2cc(-c3cccs3)nc(-c3ccccc3Cl)c2)o1 | 6.19 µM | 1.93 µM | 16.8 µM | 18.5 µM | 17.2 µM
0% | 75.9% | 75.4% | – | Clc1cccc(-c2cc(-c3ccc(Cl)o3)cc(-c3ccsc3)n2)c1 | 13.7 µM | 4.26 µM | 10.4 µM | 8.71 µM | 23 µM
0% | 30.2% | – | – | Clc1ccc(-c2cc(-c3ccoc3)cc(-c3cccs3)n2)cc1 | 50 µM | 29.1 µM | 21.1 µM | 5.53 µM | 21.1 µM
